Measured values from ChEMBL document CHEMBL3351291, “Lajollamycins, nitro group-bearing spiro-β-lactone-γ-lactams obtained from a marine-derived Streptomyces sp” (J Nat Prod, 2014).
Calls of active or inactive are those of the source. The calls are words filed in the database; no cut-off is given here.

Legend:
Bacillus subtilis = test: Antibacterial activity against Bacillus subtilis ATCC 6633; assay type: functional
Proteus hauseri = test: Antibacterial activity against Proteus hauseri NBRC 3851; assay type: functional
[1] = Inhibition of Candida albicans isocitrate lyase using isocitrate substrate
Method in brief: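 Recombinant ICL at 2.5 μg/mL in 20 mM sodium phosphate buffer, pH 7.0, with 1.27 mM threo-DL(+)-isocitrate, 3.75 mM MgCl2 and 4.1 mM phenylhydrazine. Reaction started on substrate addition, with or without inhibitor in DMSO (0.5% final). After 30 min at 37 °C, glyoxylate phenylhydrazone was read at 324 nm. Percent inhibition was taken against an inhibitor-free control, with 3-nitropropionic acid as positive control.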

K562 = test: Cytotoxicity against human K562 cells; assay type: functional, cell-based
A549 = test: Cytotoxicity against human A549 cells; assay type: functional, cell-based
Staphylococcus aureus = test: Antibacterial activity against Staphylococcus aureus ATCC 6538p; assay type: functional
Kocuria rhizophila = test: Antibacterial activity against Kocuria rhizophila NBRC 12708; assay type: functional
Salmonella enterica = test: Antibacterial activity against Salmonella enterica ATCC 14028; assay type: functional
Candida albicans = test: Antifungal activity against Candida albicans; assay type: functional, organism-based
MDA-MB-231 = test: Cytotoxicity against human MDA-MB-231 cells; assay type: functional, cell-based
[2] = Cytotoxicity against human SKHEP1 cells; assay type: functional, cell-based; details: SK-HEP1
Aspergillus fumigatus = test: Antifungal activity against Aspergillus fumigatus; assay type: functional, organism-based
[3] = Cytotoxicity against human HCT116 cells; assay type: functional, cell-based; details: HCT-116
Escherichia coli = test: Antibacterial activity against Escherichia coli ATCC 35270; assay type: functional
[4] = Cytotoxicity against human SNU638 cells; assay type: functional, cell-based; details: SNU-638

SMILES | MIC (Bacillus subtilis) [µg/mL] | MIC (Proteus hauseri) [µg/mL] | IC50 ([1]; read-out: IC50) [µM] | IC50 (K562) [µM] | IC50 (A549) [µM] | MIC (Staphylococcus aureus) [µg/mL] | MIC (Kocuria rhizophila) [µg/mL] | MIC (Salmonella enterica) [µg/mL] | Activity (Candida albicans) | IC50 (MDA-MB-231) [µM] | IC50 [2] [µM] | Activity (Aspergillus fumigatus) | IC50 [3] [µM] | MIC (Escherichia coli) [µg/mL] | IC50 [4] [µM] | IC50 [1] [µg/mL]
CO[C@@H](C[C@@H](C)[C@@H](O)/C=C/C=C/CNC(=O)C(C)(C)[C@H](O)/C(C)=C/C=C/C=C/C(C)=C(\C)[N+](=O)[O-])[C@]1(O)[C@@H](C)C(=O)N(C)[C@]12C(=O)O[C@@H]2C | > 128 | > 128 | 50 | > 100 | > 100 | > 128 | > 128 | > 128 | inactive | > 100 | > 100 | inactive | > 100 | > 128 | > 100 | 
CO[C@@H](C[C@@H](C)[C@@H](O)/C=C/C=C/CNC(=O)C(C)(C)[C@H](O)\C(C)=C/C=C/C=C/C(C)=C(\C)[N+](=O)[O-])[C@]1(O)[C@@H](C)C(=O)N(C)[C@]12C(=O)O[C@@H]2C | > 128 | > 128 | 120 | > 100 | > 100 | > 128 | > 128 | > 128 | inactive | > 100 | > 100 | inactive | > 100 | > 128 | > 100 | 
O=C(O)CC[N+](=O)[O-] |  |  |  |  |  |  |  |  |  |  |  |  |  |  |  | 4.2
COC(CC(C)C(O)/C=C/C=C/CNC(=O)C(C)(C)C(O)\C(C)=C/C=C\C=C\C(C)=C(/C)[N+](=O)[O-])C1(O)C(C)C(=O)N(C)C12C(=O)OC2C (stereo unspecified) [LAJOLLAMYCIN] | > 128 | > 128 | 42 | > 100 | > 100 | > 128 | > 128 | > 128 | inactive | > 100 | > 100 | inactive | > 100 | > 128 | > 100 | 
CO[C@@H](C[C@@H](C)[C@@H](O)/C=C/C=C/CNC(=O)C(C)(C)[C@H](O)/C(C)=C/C=C/C=C/C(C)=C(\C)[N+](=O)[O-])[C@]1(O)[C@@H](C)C(=O)N(C)[C@@]12COC2=O | > 128 | > 128 | 40 | > 100 | > 100 | > 128 | > 128 | > 128 | inactive | > 100 | > 100 | inactive | > 100 | > 128 | > 100 | 
